In ChEMBL document CHEMBL1136894, “New antituberculotics originated from salicylanilides with promising in vitro activity against atypical mycobacterial strains” (Bioorg Med Chem, 2009):
Values after ≈ are worked out from the molar mass of the structure shown.

What was measured:
[1] = system: Mycobacterium tuberculosis; assay: Antimycobacterial activity against Mycobacterium tuberculosis CNCTC My 331/88 after 14 days; type: functional; conditions: CNCTC My 331/88, 336 h
In short: (§1)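 Broth dilution in Sula semisynthetic medium, compounds added as DMSO solutions at 250, 125, 62, 32, 16, 8, 4, 2 and 1. Strains came from the Czech National Collection of Type Cultures; the M. tuberculosis inoculum was diluted 10^-3. Cultures were incubated at 37 °C, and MIC was read after 7, 14 and 21 days.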

Mycobacterium kansasii [2] = assay: Antimycobacterial activity against Mycobacterium kansasii CNCTC My 235/80 after 21 days; type: functional; conditions: CNCTC My 235/80, 504 h
In short: (§2)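 Compounds were added as DMSO solutions to Sula semisynthetic medium at 250, 125, 62, 32, 16, 8, 4, 2 and 1 µmol/L. Two M. kansasii strains were used: CNCTC My 235/80 and clinical isolate 6509/96, each with strain dilution 10^-4. Incubation was at 37 °C, and MIC was read at 7, 14 and 21 days.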

Mycobacterium kansasii [3] = assay: Antimycobacterial activity against Mycobacterium kansasii isolate 6509/96 after 21 days; type: functional; conditions: isolate 6509/96, 504 h; in short: as §2
Mycobacterium kansasii [4] = assay: Antimycobacterial activity against Mycobacterium kansasii isolate 6509/96 after 7 days; type: functional; conditions: isolate 6509/96, 168 h; in short: as §2
HCT-8 = assay: Cytotoxicity against human HCT8 cells after 72 hrs by XTT assay; type: functional, cell-based; conditions: HCT-8, 72 h
In short: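 HCT-8 cells were grown in EMEM with 5% FBS at 37 °C under 5% CO2. They were harvested with trypsin, seeded at 2 × 10^5 cells/mL and left 24 h. Medium was then replaced with compound in DMSO. DMSO-only wells served as the viability control and 20% DMSO as the cytotoxic control. Reagent was added for 4 h and absorbance read at 450 nm. Triplicates; EC50 reported.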

Mycobacterium avium [5] = assay: Antimycobacterial activity against Mycobacterium avium CNCTC My 330/88 after 21 days; type: functional; conditions: CNCTC My 330/88, 504 h; in short: as §1
Mycobacterium kansasii [6] = assay: Antimycobacterial activity against Mycobacterium kansasii CNCTC My 235/80 after 14 days; type: functional; conditions: CNCTC My 235/80, 336 h; in short: as §2
Mycobacterium kansasii [7] = assay: Antimycobacterial activity against Mycobacterium kansasii CNCTC My 235/80 after 7 days; type: functional; conditions: CNCTC My 235/80, 168 h; in short: as §2
[8] = system: Mycobacterium tuberculosis; assay: Antimycobacterial activity against Mycobacterium tuberculosis CNCTC My 331/88 after 21 days; type: functional; conditions: CNCTC My 331/88, 504 h; in short: as §1
[9] = Lipophilicity, log K by HPLC; type: physicochemical
In short: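 Capacity factors k were measured by RP-HPLC and log k was calculated from them.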

Mycobacterium kansasii [10] = assay: Antimycobacterial activity against Mycobacterium kansasii isolate 6509/96 after 14 days; type: functional; conditions: isolate 6509/96, 336 h; in short: as §2
[11] = Stability assessed as half life in phosphate buffer at pH 7.4 by UV-visible spectroscopy; type: physicochemical
In short: (§3)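 Compound in methanolic solution (10 or 20 µL) was added to tempered 7 × 10^-2 M phosphate buffer (2 mL) at pH 7.4 or 5.5, 37 °C. The absorbance decrease at 224 nm was followed by UV/vis.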

[12] = Stability assessed as half life in phosphate buffer at pH 5.5 by UV-visible spectroscopy; type: physicochemical; in short: as §3
[13] = Selectivity index, ratio of EC50 for human HCT8 cells to MIC for Mycobacterium tuberculosis CNCTC My 331/88; type: functional, HCT-8
In short: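 SI is EC50 in HCT-8 cells divided by the M. tuberculosis MIC. HCT-8 cells were grown in EMEM with 5% FBS at 37 °C under 5% CO₂, trypsinised and seeded at 2 × 10⁵ cells/mL. After 24 h the medium was replaced with compound in DMSO. Controls were DMSO alone and 20% DMSO. Absorbance was read at 450 nm 4 h after reagent addition, in triplicate.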

Mycobacterium avium [14] = assay: Antimycobacterial activity against Mycobacterium avium CNCTC My 330/88 after 14 days; type: functional; conditions: CNCTC My 330/88, 336 h; in short: as §1

| SMILES | MIC [1] | MIC (Mycobacterium kansasii [2]) | MIC (Mycobacterium kansasii [3]) | MIC (Mycobacterium kansasii [4]) | EC50 (HCT-8) | MIC (Mycobacterium avium [5]) | MIC (Mycobacterium kansasii [6]) | MIC (Mycobacterium kansasii [7]) | MIC [8] | log K [9] | MIC (Mycobacterium kansasii [10]) | half-life [11] | half-life [12] | Ratio [13] | MIC (Mycobacterium avium [14]) |
| --- | --- | --- | --- | --- | --- | --- | --- | --- | --- | --- | --- | --- | --- | --- | --- |
| CC(C)[C@H](NC(=O)OCc1ccccc1)C(=O)Oc1ccc(Cl)cc1C(=O)Nc1ccc(Br)cc1 | 4 µM (≈ 2.24 µg/mL) | 8 µM (≈ 4.48 µg/mL) | 8 µM (≈ 4.48 µg/mL) | 8 µM (≈ 4.48 µg/mL) | 122 µM | 16 µM (≈ 8.96 µg/mL) | 8 µM (≈ 4.48 µg/mL) | 4 µM (≈ 2.24 µg/mL) | 4 µM (≈ 2.24 µg/mL) | 0.9803 | 8 µM (≈ 4.48 µg/mL) | 14.8 min | 14.3 min | 16.74 | 8 µM (≈ 4.48 µg/mL) |
| O=C(N[C@H](Cc1ccccc1)C(=O)Oc1ccc(Cl)cc1C(=O)Nc1ccc(Cl)c(Cl)c1)OCc1ccccc1 | 2 µM (≈ 1.2 µg/mL) | 8 µM (≈ 4.78 µg/mL) | 8 µM (≈ 4.78 µg/mL) | 8 µM (≈ 4.78 µg/mL) | – | 32 µM (≈ 19.1 µg/mL) | 4 µM (≈ 2.39 µg/mL) | 4 µM (≈ 2.39 µg/mL) | 2 µM (≈ 1.2 µg/mL) | 1.303 | 8 µM (≈ 4.78 µg/mL) | – | – | – | 16 µM (≈ 9.57 µg/mL) |
| O=C(N[C@@H](Cc1ccccc1)C(=O)Oc1ccc(Cl)cc1C(=O)Nc1ccc(Cl)cc1)OCc1ccccc1 | 4 µM (≈ 2.25 µg/mL) | 16 µM (≈ 9.01 µg/mL) | 16 µM (≈ 9.01 µg/mL) | 8 µM (≈ 4.51 µg/mL) | – | 16 µM (≈ 9.01 µg/mL) | 16 µM (≈ 9.01 µg/mL) | 8 µM (≈ 4.51 µg/mL) | 4 µM (≈ 2.25 µg/mL) | 1.0971 | 16 µM (≈ 9.01 µg/mL) | – | – | – | 16 µM (≈ 9.01 µg/mL) |
| CC(C)[C@H](NC(=O)OCc1ccccc1)C(=O)Oc1cc(Cl)ccc1C(=O)Nc1ccc(Cl)cc1 | 4 µM (≈ 2.06 µg/mL) | 8 µM (≈ 4.12 µg/mL) | 16 µM (≈ 8.25 µg/mL) | 4 µM (≈ 2.06 µg/mL) | – | 16 µM (≈ 8.25 µg/mL) | 8 µM (≈ 4.12 µg/mL) | 4 µM (≈ 2.06 µg/mL) | 8 µM (≈ 4.12 µg/mL) | 0.8804 | 8 µM (≈ 4.12 µg/mL) | – | – | – | 16 µM (≈ 8.25 µg/mL) |
| C[C@H](NC(=O)OCc1ccccc1)C(=O)Oc1cc(Cl)ccc1C(=O)Nc1ccc(Cl)cc1 | 4 µM (≈ 1.95 µg/mL) | 8 µM (≈ 3.9 µg/mL) | 16 µM (≈ 7.8 µg/mL) | 8 µM (≈ 3.9 µg/mL) | – | 16 µM (≈ 7.8 µg/mL) | 8 µM (≈ 3.9 µg/mL) | 4 µM (≈ 1.95 µg/mL) | 8 µM (≈ 3.9 µg/mL) | 0.6337 | 8 µM (≈ 3.9 µg/mL) | – | – | – | 16 µM (≈ 7.8 µg/mL) |
| O=C(N[C@@H](Cc1ccccc1)C(=O)Oc1cc(Cl)ccc1C(=O)Nc1ccc(Cl)cc1)OCc1ccccc1 | 4 µM (≈ 2.25 µg/mL) | 8 µM (≈ 4.51 µg/mL) | 8 µM (≈ 4.51 µg/mL) | 4 µM (≈ 2.25 µg/mL) | 82.9 µM | 8 µM (≈ 4.51 µg/mL) | 8 µM (≈ 4.51 µg/mL) | 4 µM (≈ 2.25 µg/mL) | 4 µM (≈ 2.25 µg/mL) | 1.0304 | 8 µM (≈ 4.51 µg/mL) | 25.3 min | 21.9 min | 20.73 | 8 µM (≈ 4.51 µg/mL) |
| C[C@@H](NC(=O)OCc1ccccc1)C(=O)Oc1cc(Cl)ccc1C(=O)Nc1ccc(Cl)cc1 | 4 µM (≈ 1.95 µg/mL) | 8 µM (≈ 3.9 µg/mL) | 16 µM (≈ 7.8 µg/mL) | 4 µM (≈ 1.95 µg/mL) | – | 16 µM (≈ 7.8 µg/mL) | 8 µM (≈ 3.9 µg/mL) | 8 µM (≈ 3.9 µg/mL) | 8 µM (≈ 3.9 µg/mL) | 0.6334 | 8 µM (≈ 3.9 µg/mL) | – | – | – | 16 µM (≈ 7.8 µg/mL) |
| O=C(N[C@H](Cc1ccccc1)C(=O)Oc1ccc(Cl)cc1C(=O)Nc1cccc(Cl)c1)OCc1ccccc1 | 4 µM (≈ 2.25 µg/mL) | 16 µM (≈ 9.01 µg/mL) | 16 µM (≈ 9.01 µg/mL) | 8 µM (≈ 4.51 µg/mL) | – | 32 µM (≈ 18 µg/mL) | 16 µM (≈ 9.01 µg/mL) | 8 µM (≈ 4.51 µg/mL) | 4 µM (≈ 2.25 µg/mL) | 1.0476 | 16 µM (≈ 9.01 µg/mL) | – | – | – | 16 µM (≈ 9.01 µg/mL) |
| CC(C)[C@H](NC(=O)OCc1ccccc1)C(=O)Oc1ccc(Cl)cc1C(=O)Nc1cccc(Cl)c1 | 4 µM (≈ 2.06 µg/mL) | 16 µM (≈ 8.25 µg/mL) | 16 µM (≈ 8.25 µg/mL) | 8 µM (≈ 4.12 µg/mL) | – | 16 µM (≈ 8.25 µg/mL) | 16 µM (≈ 8.25 µg/mL) | 8 µM (≈ 4.12 µg/mL) | 4 µM (≈ 2.06 µg/mL) | 0.8972 | 16 µM (≈ 8.25 µg/mL) | – | – | – | 16 µM (≈ 8.25 µg/mL) |
